Bioassay records (PubChem BioAssay)
Ecoli rRNA inh: selective bacterial rRNA inhibition in E. coli; E. coli WT GFP vs humanized-ribosome RFP mutants, fluorescence, 24 h; active compounds read low; DMSO median 0, no signal -100; 350,000 tested, 1.6% active; GFP signal change (wild-type ribosome), % (no concentration beside the values);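 active means significant combined selectivity score with lowered wild-type GFP, culture density cut under 30%, mutant RFP and density less affected; inactive means any of these conditions unmet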
DENV2 CPE rescue: protects cells from dengue virus 2 cytopathic effect; DENV2-infected cells, cytopathic effect rescue, plate reader; CPE inhibition, % at 9.99 µM; 350,000 tested, 1.7% active; AID 651640; in the data active means CPE inhibition above about 20%, passing the limit was not always enough; inconclusive means no clear call, values can overlap the other calls; tested in BHK-21 cells;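 further: 0% = median of neutral control wells and 100% = median of positive control wells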
PglD inh: PglD (C. jejuni) enzyme inhibition; purified PglD enzyme, DTNB colorimetric CoA detection; inhibition, % at 12.5 µM; 360,000 tested, 0.098% active; AID 602405; in the data active means inhibition above about 16%, passing the limit was not always enough; inconclusive means no clear call, values can overlap the other calls
FN deposition inh: fibronectin deposition inhibition | AID 743247 | 350,000 tested, 0.086% active | AH1F fibroblasts, Alexa488-fibronectin deposition fluorescence, overnight | inhibition, % at 12.6 µM;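 active means mean inhibition across replicates of 30% or more, regardless of how many single replicates reach that level; inconclusive means mean under 30% yet at least half of replicates reach 30%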;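 further: positive control wells lacked labelled fibronectin entirely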
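Material: AH1F fibroblast monolayer depositing Alexa488-labelled fibronectin into matrix / Amount: 10000 AH1F cells per well / Signal: fluorescence 485/525 nm / Medium: DMEM, 2% serum / Compound: single dose, pinned / Incubation: 1 h cell adhesion before compound, then overnight fibronectin incubation / Reagent: Alexa488-FN, 24 nM final / Read-out: inhibition of fibronectin deposition signal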
Env fusion inh: HIV envelope-mediated fusion inhibition. inhibition, % at 12.3 µM. AID 651610. HeLa-JRFL Env/CEM21 cell fusion, luciferase. 360,000 tested, 1.1% active;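 active means mean replicate inhibition score of at least 50 and every replicate individually at or above 50; inconclusive means only one of the two criteria met; inactive means mean below 50 and not all replicates reaching 50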;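 further: 0% = plate neutral controls and 100% = maraviroc near 300 nM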
PGC1a acetyl inh: modulators of PGC1a acetylation | 350,000 tested, 0.17% active | inhibition, % at 15.6 µM | AID 651687 | U2OS PGC1a acetylation, AlphaScreen anti-acetyl-lysine; with virally co-expressed GCN5 acetyltransferase;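 active means every replicate shows inhibition of at least 40%; inconclusive means mean inhibition at least 40% but some replicate below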;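 further: 0% = neutral control wells and 100% = positive control wells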
* marks the source's active call; other numbers are inactive results; u = inconclusive; x = no result shown; ! = a repeat was not active; [ ] = another dose, or the depositor's remark. An excerpt weighted towards active compounds, which were near 3.5% of everything screened.

SMILES | Ecoli rRNA inh | DENV2 CPE rescue | PglD inh | FN deposition inh | Env fusion inh | PGC1a acetyl inh
C[C@H]1CCCCO[C@@H](CN(C)C(=O)C2CCCCC2)[C@@H](C)CN([C@@H](C)CO)C(=O)c2cc(NC(=O)c3ccncc3)ccc2O1 | -2 | u | -3 | x | -32[16.7 µM] | 3
COCC(=O)Nc1ccc2c(c1)C(=O)N(C)C[C@@H](OC)[C@H](C)CN(Cc1cc(-c3ccccc3)on1)[C@H](C)CO2 | -4 | 7 | -1 | 9 | x | 7
CCCNC(=O)N1[C@@H](CO)[C@H](c2ccccc2)[C@@H]1CNC(=O)c1cccc(F)c1 | -8 | 12 | -1 | -15 | x | 6
C[C@H]1CCCCO[C@H](CN(C)C(=O)Nc2ccc(F)cc2)[C@@H](C)CN([C@@H](C)CO)C(=O)c2cc(NS(=O)(=O)c3ccccc3)ccc2O1 | -1 | 53* | -5 | x | 33[16.7 µM] | -10
O=C(O)c1ccc(COc2ccc3ccccc3c2)o1 | -17* | -4 | 4 | -2 | -60 | 9
BrC(/C=N/N1CCN(Cc2ccccc2)CC1)=C/c1ccccc1 | -42* | 3 | 0 | 1 | 17 | -7
O=C(C[C@@H]1C/C=C/CC[C@H](Cc2ccc(F)cc2)C(=O)O[C@H](c2ccccc2)CNC1=O)NCCO | 1 | -8 | -1 | 1 | 67* | x
Cc1ccc(C)c(S(=O)(=O)N(C(=O)c2ccncc2)c2ccc(OC(=O)c3ccncc3)cc2)c1 | 2 | -1 | x | 12 | 22 | 44*
Nc1ccc(S(=O)(=O)Nc2nccs2)cc1N=Nc1ccccc1[N+](=O)[O-] | -20* | -2 | x | 0 | -3 | -1
COc1cc(OCC(=O)NC(C)C)cc2c1C(=O)O[C@@H](C)CCCC(=O)CCCCC2 | 7 | -1 | 4 | 3 | 73* | -5
Cc1onc(-c2ccccc2)c1C(=O)Nc1ccc(OC(C)C)cc1 | -3 | 1 | -1 | -5 | -10 | 11
Cc1ccc(S(=O)(=O)N(C)C[C@H]2Oc3ccc(NC(=O)Nc4cccc5ccccc45)cc3C(=O)N([C@H](C)CO)C[C@@H]2C)cc1 | 5 | x | x | x | 66*[16.7 µM] | -3
C[C@H](CO)N1C[C@H](C)[C@@H](CN(C)Cc2ccccc2)Oc2ncc(C#CCN(C)C)cc2C1=O | 5 | -8 | -1 | -3 | 6[16.7 µM] | 2
O=S(=O)(c1ccccc1F)N1CC[C@@H]2[C@H]1c1cc(-c3ccccc3)ccc1N[C@@H]2CO | -8 | 15 | 2 | -2 | x | 3
Cc1ccc2oc(=O)n(CCOc3ccccc3C)c2c1 | 12 | -1 | 0 | -1 | 7 | -9
C[C@@H]1CN([C@@H](C)CO)C(=O)c2cc(NC(=O)CCC(F)(F)F)ccc2O[C@@H]1CN(C)S(=O)(=O)c1ccc(F)cc1 | -2 | u | -1 | 10 | 17[16.7 µM] | 1
CNC[C@@H]1OCCCC[C@@H](C)Oc2ccc(NS(C)(=O)=O)cc2C(=O)N([C@H](C)CO)C[C@H]1C | 3 | u | 1 | x | 14[16.7 µM] | -4
C[C@@H]1CN([C@H](C)CO)C(=O)c2cc(NC(=O)NC3CCCCC3)ccc2O[C@@H](C)CCCCO[C@H]1CN(C)S(=O)(=O)c1ccccc1 | -2 | 0 | -1 | -4 | -22[16.7 µM] | -17
O=C(C[C@H]1C[C@H]2c3cc(NC(=O)Nc4ccccc4F)ccc3O[C@H]2[C@H](CO)O1)NCc1ccc(Oc2ccccc2)cc1 | -2 | 5 | -1 | -25 | 12[16.7 µM] | 33
CC(=O)c1ccc(NC(=O)c2ccc(C)c(S(=O)(=O)N3CCOCC3)c2)cc1 | 12 | -8 | -3 | 8 | 0 | x
Cc1ccc(NCc2nnc(SCC(=O)c3ccc4c(c3)OCCO4)o2)c(C)c1 | -36* | -7 | -1 | x | x | 10
COc1ccc([C@@H]2[C@@H]3C(=O)N(C(C)(C)C)C(=O)[C@@H]3[C@]3(Cc4ccc(Cl)cc4)C(=O)N(c4cccc(C)c4)C(=O)N23)cc1 | 7 | 5 | -3 | 6 | 90* | 8
C[C@@H]1CCCCO[C@@H](CN(C)Cc2ccc(C(F)(F)F)cc2)[C@@H](C)CN([C@H](C)CO)C(=O)c2cc(NC(=O)C3CCCCC3)ccc2O1 | 4 | 31* | -4 | x | 14[16.7 µM] | -1
CC(=O)Nc1ccc(S(=O)(=O)N2CCN(CCCOc3ccccc3Cl)CC2)cc1 | x | x | x | 5 | -27 | x
O=C(CCc1c[nH]c2ccccc12)N1CCN(c2ccc(O)cc2)CC1 | -29* | 6 | x | 1 | 21 | -6
SMILES | Ecoli rRNA inh | DENV2 CPE rescue | PglD inh | FN deposition inh | Env fusion inh | PGC1a acetyl inh
COc1ccccc1NC(=O)CSc1nnnn1Cc1ccccc1 | -29* | 7 | 1 | x | x | -13
O=C(C[C@H]1C=C[C@@H](NS(=O)(=O)c2ccccc2)[C@H](CO)O1)N1CCN(c2ccccc2)CC1 | -2 | -8 | x | x | x | -12
C[C@@H]1CN([C@H](C)CO)S(=O)(=O)c2ccc(-c3ccc(C#N)cc3)cc2O[C@@H]1CN(C)CC1CC1 | -2 | 4 | 0 | 6 | -2[16.7 µM] | 9
N#C/C(=C/c1ccc(Sc2nc3ccccc3[nH]2)o1)c1cccc(Br)c1 | x | x | -16 | x | x | -5
CO[C@H]1CN(C)C(=O)c2cc(NC(C)=O)ccc2OC[C@@H](C)N(C(=O)c2ccccc2)C[C@@H]1C | 1 | 24* | 3 | -10 | -10[16.7 µM] | x
CCCCCCn1c2c(c(=N)c3c1CCC3)CCC2 | x | x | x | -5 | 81* | 24
CC[N+]1(C)CCC(=C2c3ccccc3CC(=O)c3sccc32)CC1 (stereo not drawn) | x | x | -1 | -3 | -16 | 10
CCn1c(=N)n(CC(O)COc2ccc(C)cc2)c2ccccc21 (stereo not drawn) | -11 | 2 | x | 6 | 10 | x
C=C[C@@H]1c2ccccc2N(S(=O)(=O)c2ccc(C)cc2)[C@H](c2ccc(C(F)(F)F)cc2)C1(C#N)C#N | 4 | 4 | 0 | 5 | 56* | x
C[C@H](CO)N1C[C@H](C)[C@@H](CN(C)S(C)(=O)=O)Oc2ccc(NS(=O)(=O)c3ccccc3)cc2CC1=O | 6 | 70* | -2 | x | 11[16.7 µM] | 6
O=C1NC[C@H](CCCCN2C[C@H](Cc3ccc(O)cc3)N(CCC3CCCCC3)C(=O)C2=O)N(CCc2ccc(O)cc2)C1=O | -25* | 2 | x | -8 | -60 | x
COc1cc(NC2c3ccccc3C(=O)N2Cc2ccccc2Cl)cc(OC)c1 (stereo not drawn) | -11 | 4 | 4 | -17 | 65* | -20
C=CCN1C(=O)c2ccccc2Sc2ccc(C(=O)NC(C)C)cc21 | -6 | 0 | 0 | -3 | -6 | 2
